Activity calls are given as the source filed them. The rule behind the calls is not given here.
Legend:
[1] = Half-life in Sprague-Dawley rat plasma at 0.05 mM measured up to 24 hrs by LCMS analysis; assay type: ADME, cell-free; conditions: 50 µM
Summary of the method: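 Sprague Dawley rat plasma (sodium heparin) prewarmed 10 min at 37 °C. Compound added from 5 mM DMSO stock to a final 0.05 mM. Samples taken at 0, 0.5, 1, 2, 4, 6, 10 and 24 h, deproteinized with 2 volumes MeOH, centrifuged and filtered. Analysis by LCMS (C18, isocratic, ESI). Mean of three independent experiments.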

MT4 = assay: Cytotoxicity against human MT4 cells measured after 3 days by CytoTox-Glo assay; assay type: cell-based; conditions: mt4, 72 h
Summary of the method: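 MT4 cells cultured with a range of compound concentrations for 3 days. Viability by CytoTox-Glo, run per the manufacturer's protocol. CC50 is the concentration causing a 50% drop in viability.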

[2] = Agonist activity at Protein kinase C in human MT4 cells infected with HIV-1 NL4-3 assessed as inhibition of viral replication measured on day 3 post-infection by Nano-Glo luciferase assay
Protein kinase C (PKC) = assay: Agonist activity at Protein kinase C in human U1 cells infected with HIV-1 NL4-3 assessed as induction of HIV-1 p24 production after 72 hrs by ELISA; assay type: cell-based
Summary of the method: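 Latency model: U1 cells (2 × 10^5 cells/mL) incubated with a range of compound concentrations at 37 °C for 72 h. p24 in the supernatant measured by ELISA. EC50 is the concentration giving 50% of maximal p24 induction, from nonlinear regression.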

[3] = biological target: Protein kinase C beta type (Homo sapiens) (UniProt P05771); assay: Agonist activity at Protein kinase C beta in human MT4 cells infected with HIV-1 NL4-3 assessed as inhibition of viral replication at 0.6 nM measured on day 3 post-infection in presence of PKCbeta antagonist enzastaurin by Nano-Glo luciferase assay; assay type: cell-based
Chain of Protein kinase C beta type (Homo sapiens) (P05771 2-671 limits assumed): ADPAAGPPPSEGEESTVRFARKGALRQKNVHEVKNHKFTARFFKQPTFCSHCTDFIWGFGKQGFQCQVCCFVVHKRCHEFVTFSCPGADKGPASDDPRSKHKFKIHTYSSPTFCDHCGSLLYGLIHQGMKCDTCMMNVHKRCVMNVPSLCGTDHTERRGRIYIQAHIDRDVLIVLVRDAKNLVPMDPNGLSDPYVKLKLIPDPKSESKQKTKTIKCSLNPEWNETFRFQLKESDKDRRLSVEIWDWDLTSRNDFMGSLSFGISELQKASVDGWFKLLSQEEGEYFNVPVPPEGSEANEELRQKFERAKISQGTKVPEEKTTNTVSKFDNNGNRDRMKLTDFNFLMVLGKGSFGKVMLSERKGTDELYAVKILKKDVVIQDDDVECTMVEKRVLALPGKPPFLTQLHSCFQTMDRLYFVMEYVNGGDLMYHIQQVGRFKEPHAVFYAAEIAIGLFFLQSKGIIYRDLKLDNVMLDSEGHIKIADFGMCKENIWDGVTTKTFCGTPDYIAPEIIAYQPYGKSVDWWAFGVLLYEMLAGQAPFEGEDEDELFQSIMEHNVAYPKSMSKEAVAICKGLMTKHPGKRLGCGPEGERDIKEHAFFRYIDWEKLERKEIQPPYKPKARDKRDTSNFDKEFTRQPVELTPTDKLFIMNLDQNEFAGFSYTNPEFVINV
Summary of the method: (§1)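 Multicycle replication: MT4 cells (1 × 10^5 cells/mL) infected with HIV-1 NL4-3 NanoLuc-sec, 50 TCID50/well, with 0.6 nM or 2 nM PKC agonist, with or without enzastaurin at 0, 1/3 or 1 μM. Supernatant luciferase (Nano-Glo) read on day 3 post infection. Replication expressed relative to the no-compound control (100%). Duplicate assay.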

[4] = biological target: Protein kinase C beta type (Homo sapiens) (UniProt P05771); assay: Agonist activity at Protein kinase C beta in human MT4 cells infected with HIV-1 NL4-3 assessed as inhibition of viral replication at 0.6 nM measured on day 3 post-infection by Nano-Glo luciferase assay relative to control; assay type: cell-based; summary of the method: as §1
[5] = biological target: Protein kinase C beta type (Homo sapiens) (UniProt P05771); assay: Agonist activity at Protein kinase C beta in human MT4 cells infected with HIV-1 NL4-3 assessed as inhibition of viral replication at 2 nM measured on day 3 post-infection in presence of PKCbeta antagonist enzastaurin by Nano-Glo luciferase assay; assay type: cell-based; summary of the method: as §1
[6] = system: Human immunodeficiency virus 1; assay: Antiviral activity against HIV 1 NL4-3 infected in human MT4 cells assessed as inhibition of replication treated 48 hrs post infection and measured on day 4 post infection by ELISA; assay type: functional; conditions: Human immunodeficiency virus 1, NL4-3, MT4

Row | SMILES | t1/2 [1] | CC50 (MT4) | IC50 [2] | EC50 (Protein kinase C (PKC)) | Activity [3] | inhibition [4] | Activity [5] | IC90 [6]
1 | C=C(C)[C@]12C[C@@H](COC(=O)c3ccccc3)[C@@]34OC5(O[C@@H]1[C@@H]3[C@@H]1O[C@]1(CO)[C@@H](O)[C@@]1(O)[C@H]4[C@H]([C@H](C)[C@@H]1OC(=O)c1ccccc1)[C@H](C)CCCCCCC5=O)O2 | 21.65 h | > 1000 pM | 140 pM | 600 pM |  |  |  | 
2 | C=C(C)[C@]12C[C@@H](COC(=O)c3ccccc3)[C@@]34OC5(O[C@@H]1[C@@H]3[C@@H]1O[C@]1(CO)[C@@H](O)[C@@]1(O)[C@H]4[C@H]([C@H](C)[C@@H]1OC(=O)c1ccccc1)[C@H](C)CCCCCC[C@H]5O)O2 | 21.77 h | > 1000 pM | 130 pM | 190 pM | inactive | 90% |  | 
3 | C=C(C)[C@]12C[C@@H](COC(=O)c3ccccc3)[C@@]34OC5(O[C@@H]1[C@@H]3[C@@H]1O[C@]1(CO)[C@@H](O)[C@@]1(O)[C@H]4[C@H]([C@H](C)[C@@H]1OC(=O)c1ccncc1)[C@H](C)CCCCCC[C@H]5O)O2 |  | > 1000 pM | 360 pM | 550 pM |  |  | inactive | 
4 | C=C(C)[C@]12C[C@@H](COC(C)=O)[C@@]34OC5(O[C@@H]1[C@@H]3[C@@H]1O[C@]1(CO)[C@@H](O)[C@@]1(O)[C@H]4[C@H]([C@H](C)[C@@H]1OC(=O)c1ccccc1)[C@H](C)CCCCCC[C@H]5O)O2 |  |  |  |  |  |  |  | 400 pM

Source: ChEMBL document CHEMBL4373700, “Synthesis and Structure-Activity Relationship Correlations of Gnidimacrin Derivatives as Potent HIV-1 Inhibitors and HIV Latency Reversing Agents” (J Med Chem, 2019)
